Measurements as given in ChEMBL document CHEMBL2163301, “Substrates for efficient fluorometric screening employing the NAD-dependent sirtuin 5 lysine deacylase (KDAC) enzyme” (J Med Chem, 2012).
Where a name gives a salt, the structure may show the parent alone. The source made the active and inactive calls. The rule behind the calls is not given here. Where a SMILES comes first, the peptide text is derived from it. The star is where a group is joined. AMC = Cc1cc(=O)oc2cc(N*)ccc12; Tfa = O=C(C(F)(F)F)*

Experiments:
[1] = target: T1, NAD-dependent protein deacetylase sirtuin-1 (Homo sapiens) (UniProt Q96EB6); assay: Activity of human SIRT1 assessed as decrotonylation of compound at 50 uM after 1 hr by trypsin developer-based fluorescence assay
T1 sequence (whole entry): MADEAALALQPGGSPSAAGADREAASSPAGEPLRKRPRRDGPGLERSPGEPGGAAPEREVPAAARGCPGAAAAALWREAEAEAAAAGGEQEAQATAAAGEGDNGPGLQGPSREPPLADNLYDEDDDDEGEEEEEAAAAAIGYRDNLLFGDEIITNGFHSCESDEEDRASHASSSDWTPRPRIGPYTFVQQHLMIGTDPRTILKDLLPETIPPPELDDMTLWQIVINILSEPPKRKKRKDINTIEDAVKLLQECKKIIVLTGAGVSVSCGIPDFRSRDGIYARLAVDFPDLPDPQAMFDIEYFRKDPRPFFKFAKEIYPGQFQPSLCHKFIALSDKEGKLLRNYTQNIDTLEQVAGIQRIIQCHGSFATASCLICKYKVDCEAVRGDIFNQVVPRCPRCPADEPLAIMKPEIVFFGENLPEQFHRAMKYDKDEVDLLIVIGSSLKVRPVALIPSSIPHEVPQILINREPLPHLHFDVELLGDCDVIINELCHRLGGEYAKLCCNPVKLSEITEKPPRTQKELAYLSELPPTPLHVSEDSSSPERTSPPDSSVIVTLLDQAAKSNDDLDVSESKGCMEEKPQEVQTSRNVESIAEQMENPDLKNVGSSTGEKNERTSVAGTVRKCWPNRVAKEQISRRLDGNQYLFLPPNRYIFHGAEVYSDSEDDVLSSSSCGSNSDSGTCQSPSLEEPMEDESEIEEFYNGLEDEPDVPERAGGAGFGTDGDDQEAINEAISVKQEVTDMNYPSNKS
How it was run: (§1)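 Recombinant sirtuin at 1 μg per 50 μL reaction, with SIRT1-GST fusion as the SIRT1 source. Fluorogenic substrate and NAD incubated in Tris-Cl buffer pH 8.0 with BSA (1 mg/mL) for 1 h at 37 °C. Developer with nicotinamide (2 mM) and trypsin (0.4 mg/mL) added, 15–30 min at room temperature. Fluorescence read at ex 360/em 460 nm and normalized to no-enzyme wells. At least two experiments in duplicate.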

[2] = target: NAD-dependent protein deacylase sirtuin-6 (Homo sapiens) (UniProt Q8N6T7); assay: Activity of human SIRT6 assessed as decrotonylation of compound at 50 uM after 1 hr by trypsin developer-based fluorescence assay; how it was run: as §1
[3] = target: T2, NAD-dependent protein deacetylase sirtuin-2 (Homo sapiens) (UniProt Q8IXJ6); assay: Activity of human SIRT2 assessed as decrotonylation of compound at 50 uM after 1 hr by trypsin developer-based fluorescence assay; how it was run: as §1
T2 sequence (whole entry): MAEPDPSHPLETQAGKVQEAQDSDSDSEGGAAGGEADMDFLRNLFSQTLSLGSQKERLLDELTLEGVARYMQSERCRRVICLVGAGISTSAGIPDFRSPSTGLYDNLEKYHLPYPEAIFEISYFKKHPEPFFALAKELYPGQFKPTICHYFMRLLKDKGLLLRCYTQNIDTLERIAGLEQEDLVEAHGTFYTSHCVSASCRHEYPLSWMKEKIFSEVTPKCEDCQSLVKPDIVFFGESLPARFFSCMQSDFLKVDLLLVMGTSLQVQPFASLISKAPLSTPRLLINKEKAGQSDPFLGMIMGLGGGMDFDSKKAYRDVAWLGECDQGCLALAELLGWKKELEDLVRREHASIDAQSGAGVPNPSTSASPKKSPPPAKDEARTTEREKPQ

[4] = target: NAD-dependent protein deacylase sirtuin-5, mitochondrial (Homo sapiens) (UniProt Q9NXA8); assay: Activity of human SIRT5 assessed as decrotonylation of compound at 50 uM after 1 hr by trypsin developer-based fluorescence assay; how it was run: as §1
[5] = target: T3, NAD-dependent protein deacetylase sirtuin-3, mitochondrial (Homo sapiens) (UniProt Q9NTG7); assay: Activity of human SIRT3 assessed as decrotonylation of compound at 50 uM after 1 hr by trypsin developer-based fluorescence assay; how it was run: as §1
T3 sequence (whole entry): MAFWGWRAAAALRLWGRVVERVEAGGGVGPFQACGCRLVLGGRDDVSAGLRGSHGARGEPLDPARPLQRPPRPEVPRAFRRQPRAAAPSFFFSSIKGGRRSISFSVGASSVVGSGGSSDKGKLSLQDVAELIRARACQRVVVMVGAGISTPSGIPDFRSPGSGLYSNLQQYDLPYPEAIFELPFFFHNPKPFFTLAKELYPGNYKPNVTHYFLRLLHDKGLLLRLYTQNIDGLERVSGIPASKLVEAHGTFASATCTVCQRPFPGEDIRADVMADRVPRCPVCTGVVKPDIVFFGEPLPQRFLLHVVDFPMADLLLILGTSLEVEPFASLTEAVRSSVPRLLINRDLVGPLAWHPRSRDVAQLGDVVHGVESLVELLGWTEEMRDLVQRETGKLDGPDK

[6] = target: T3, NAD-dependent protein deacetylase sirtuin-3, mitochondrial (Homo sapiens); assay: Activity of human SIRT3 assessed as deacylation of compound at 50 uM after 1 hr by trypsin developer-based fluorescence assay; how it was run: as §1
[7] = target: NAD-dependent protein deacylase sirtuin-5, mitochondrial (Homo sapiens) (UniProt Q9NXA8); assay: Activity of human SIRT5 assessed as deacylation of compound at 50 uM after 1 hr by trypsin developer-based fluorescence assay; how it was run: as §1
[8] = target: T1, NAD-dependent protein deacetylase sirtuin-1 (Homo sapiens); assay: Activity of human full length SIRT1 enzyme at 50 uM after 1 hr by trypsin developer-based fluorescence assay
How it was run: (§2)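 Acetylated substrates were each treated with commercial full-length His-tagged SIRT1 or truncated SIRT1-GST fusion, with NAD, in Tris-Cl pH 8.0 buffer containing BSA. End point: 1 h at 37 °C, then nicotinamide (2 mM)/trypsin (0.4 mg/mL) developer for 15–30 min at room temperature. Fluorescence read at ex 360/em 460 nm against no-enzyme control wells.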

[9] = target: T2, NAD-dependent protein deacetylase sirtuin-2 (Homo sapiens); assay: Activity of human SIRT2 assessed as deacylation of compound at 50 uM after 1 hr by trypsin developer-based fluorescence assay; how it was run: as §1
[10] = target: T4, NAD-dependent protein lipoamidase sirtuin-4, mitochondrial (Homo sapiens) (UniProt Q9Y6E7); assay: Activity of recombinant human SIRT4 assessed as deacylation of compound at 50 uM after 1 hr by trypsin developer-based fluorescence assay; how it was run: as §1
T4 sequence (whole entry): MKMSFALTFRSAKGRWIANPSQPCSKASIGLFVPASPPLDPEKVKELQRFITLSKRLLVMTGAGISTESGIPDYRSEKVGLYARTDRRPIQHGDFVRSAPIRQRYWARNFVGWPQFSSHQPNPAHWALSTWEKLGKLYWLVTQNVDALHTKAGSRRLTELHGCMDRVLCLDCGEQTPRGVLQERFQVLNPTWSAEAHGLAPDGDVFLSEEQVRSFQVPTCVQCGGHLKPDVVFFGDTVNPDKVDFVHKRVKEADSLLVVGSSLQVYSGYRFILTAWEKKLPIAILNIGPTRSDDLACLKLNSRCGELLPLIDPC

[11] = target: NAD-dependent protein deacylase sirtuin-6 (Homo sapiens) (UniProt Q8N6T7); assay: Activity of human SIRT6 assessed as deacylation of compound at 50 uM after 1 hr by trypsin developer-based fluorescence assay; how it was run: as §1
[12] = target: T5, NAD-dependent protein deacetylase sirtuin-7 (Homo sapiens) (UniProt Q9NRC8); assay: Activity of recombinant human SIRT7 assessed as deacylation of compound at 50 uM after 1 hr by trypsin developer-based fluorescence assay; how it was run: as §1
T5 sequence (whole entry): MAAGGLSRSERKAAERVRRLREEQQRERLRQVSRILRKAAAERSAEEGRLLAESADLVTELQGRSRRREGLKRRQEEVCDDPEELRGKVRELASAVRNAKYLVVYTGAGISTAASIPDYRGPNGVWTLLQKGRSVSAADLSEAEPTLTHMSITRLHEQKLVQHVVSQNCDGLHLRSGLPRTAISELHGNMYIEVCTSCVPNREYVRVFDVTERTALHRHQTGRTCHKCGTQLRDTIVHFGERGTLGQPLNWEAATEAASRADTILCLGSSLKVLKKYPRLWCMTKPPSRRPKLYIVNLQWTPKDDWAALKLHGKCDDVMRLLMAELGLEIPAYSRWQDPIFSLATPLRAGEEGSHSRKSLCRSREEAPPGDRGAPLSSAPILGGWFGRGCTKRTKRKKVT

[13] = target: T1, NAD-dependent protein deacetylase sirtuin-1 (Homo sapiens); assay: Activity of human SIRT1 assessed as deacylation of compound at 50 uM after 1 hr by trypsin developer-based fluorescence assay; how it was run: as §1
[14] = target: T1, NAD-dependent protein deacetylase sirtuin-1 (Homo sapiens); assay: Activity of human truncated SIRT1-GST fusion protein at 50 uM after 1 hr by trypsin developer-based fluorescence assay; how it was run: as §2
[15] = system: CC(=O)N[C@@H](CCCCNC(=O)CCC(=O)O)C(=O)Nc1ccc2c(C)cc(=O)oc2c1; assay: (§3) Activity of human SIRT5 assessed as desuccinylation of compound after 1 hr by Michaelis-Menten plot analysis
How it was run: (§4)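 Recombinant human SIRT5 with fluorogenic succinyllysine-AMC substrate and NAD in Tris-Cl buffer pH 8.0 containing BSA, with in situ AMC release by Lys-C or trypsin developer. Fluorescence (ex 360/em 460 nm) read every 30 s for at least 30 min at 25 °C to give initial rates over a substrate concentration series. Km and Vmax from Michaelis-Menten fit; kcat from AMC standard curve and supplier enzyme concentration.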

[16] = system: CC(=O)N[C@@H](CC(C)C)C(=O)NCC(=O)N[C@@H](CCCCNC(=O)CCC(=O)O)C(=O)Nc1ccc2c(C)cc(=O)oc2c1; assay: as §3; how it was run: as §4
[17] = system: CC(=O)N[C@@H](CCCCNC(=O)CCC(=O)O)C(=O)Nc1ccc2c(C)cc(=O)oc2c1; assay: (§5) Ratio of Kcat to Km for human SIRT5 assessed as desuccinylation of compound after 1 hr by Michaelis-Menten plot analysis; how it was run: as §4
[18] = system: CC(=O)N[C@@H](CC(C)C)C(=O)NCC(=O)N[C@@H](CCCCNC(=O)CCC(=O)O)C(=O)Nc1ccc2c(C)cc(=O)oc2c1; assay: as §5; how it was run: as §4

Chain of NAD-dependent protein deacylase sirtuin-5, mitochondrial (Homo sapiens) (Q9NXA8 37-310 limits assumed): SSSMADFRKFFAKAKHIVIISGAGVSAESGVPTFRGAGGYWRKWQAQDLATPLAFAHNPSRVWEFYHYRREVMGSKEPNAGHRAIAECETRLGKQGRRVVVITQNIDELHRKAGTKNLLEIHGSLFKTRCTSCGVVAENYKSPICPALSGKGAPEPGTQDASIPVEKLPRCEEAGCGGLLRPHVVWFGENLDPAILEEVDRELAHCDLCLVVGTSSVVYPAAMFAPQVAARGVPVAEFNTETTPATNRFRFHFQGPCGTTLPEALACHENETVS
Chain of NAD-dependent protein deacylase sirtuin-5, mitochondrial (Homo sapiens), Q9NXA8 (Q9NXA8 whole entry): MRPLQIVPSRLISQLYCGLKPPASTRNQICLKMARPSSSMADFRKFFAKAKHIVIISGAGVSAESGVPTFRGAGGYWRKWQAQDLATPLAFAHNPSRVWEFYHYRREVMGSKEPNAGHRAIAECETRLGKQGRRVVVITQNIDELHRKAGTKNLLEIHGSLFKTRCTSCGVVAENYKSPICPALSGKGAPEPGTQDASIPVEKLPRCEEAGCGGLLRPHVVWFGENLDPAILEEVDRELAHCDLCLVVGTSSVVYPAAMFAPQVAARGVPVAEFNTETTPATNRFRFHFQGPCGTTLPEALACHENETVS
Chain of NAD-dependent protein deacylase sirtuin-6 (Homo sapiens) (Q8N6T7 whole entry): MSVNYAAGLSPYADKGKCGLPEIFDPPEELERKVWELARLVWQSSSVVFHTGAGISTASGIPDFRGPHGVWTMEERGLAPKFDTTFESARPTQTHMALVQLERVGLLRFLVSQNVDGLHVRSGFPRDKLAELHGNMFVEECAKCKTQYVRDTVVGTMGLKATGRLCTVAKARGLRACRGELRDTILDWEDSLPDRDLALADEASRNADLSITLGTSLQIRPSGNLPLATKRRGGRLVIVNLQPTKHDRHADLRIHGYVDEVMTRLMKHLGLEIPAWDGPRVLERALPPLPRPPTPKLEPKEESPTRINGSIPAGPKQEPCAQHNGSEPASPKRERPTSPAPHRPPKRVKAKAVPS

Molecule	Activity [6]	Activity [7]	Activity [8]	Activity [9]	Activity [10]	Activity [11]	Activity [12]	Activity [13]	Activity [14]	also measured
CC(=O)N[C@@H](CC(C)C)C(=O)NCC(=O)N[C@@H](CCCCNC(=O)C(F)(F)F)C(=O)Nc1ccc2c(C)cc(=O)oc2c1 (Ac-Leu-Gly-Lys(Tfa)-{AMC})										Activity [1]: Active; Activity [2]: inactive; Activity [3]: inactive; Activity [4]: inactive; Activity [5]: inactive
CC(=O)NCCCC[C@H](NC(=O)[C@H](CCCCN)NC(=O)[C@@H]1CCCN1C(=O)[C@H](CCC(N)=O)NC(C)=O)C(=O)Nc1ccc2c(C)cc(=O)oc2c1 (Ac-QPKK(Ac)-{AMC})	Active	inactive	inactive	Active	inactive	inactive	inactive	Active	inactive	
CC(=O)NCCCC[C@H](NC(=O)[C@H](CCCCNC(C)=O)NC(=O)[C@H](Cc1cnc[nH]1)NC(=O)[C@H](CCCNC(=N)N)NC(C)=O)C(=O)Nc1ccc2c(C)cc(=O)oc2c1 (Ac-RHK(Ac)K(Ac)-{AMC})	Active	inactive	inactive	Active	inactive	inactive	inactive	Active	inactive	
CC(=O)NCCCC[C@H](NC(=O)[C@H](CCCCN)NC(=O)[C@H](Cc1cnc[nH]1)NC(=O)[C@H](CCCNC(=N)N)NC(C)=O)C(=O)Nc1ccc2c(C)cc(=O)oc2c1 (Ac-RHKK(Ac)-{AMC})	Active	inactive	inactive	Active	inactive	inactive	inactive	Active	inactive	
NAD-dependent protein deacylase sirtuin-5, mitochondrial (Homo sapiens), Q9NXA8										Km [15]: 84 µM; Vmax [15]: 5.6 ×10⁻⁴ µM/s; kcat [15]: 9 ×10⁻³ /s; Km [16]: 33 µM; Vmax [16]: 1.9 nM/s; kcat [16]: 3 ×10⁻² /s; kcat/Km [17]: 1.1 ×10² /s/M; kcat/Km [18]: 9.2 ×10² /s/M
